Assay results from ChEMBL document CHEMBL1147846, “Synthetic 2',5'-dimethoxychalcones as G(2)/M arrest-mediated apoptosis-inducing agents and inhibitors of nitric oxide production in rat macrophages” (Eur J Med Chem, 2007).

Experiments:
Neutrophil [1] = test: Inhibition of 3 nM PMA-stimulated superoxide anion generation in rat neutrophils; assay type: functional, cell-based; conditions: for IC50: Rattus norvegicus, Neutrophil
Procedure, shortened: (§1)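 Rat neutrophils, with superoxide anion generation triggered by either fMLP combined with cytochalasin B or by PMA (3 nM).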

[2] = Cytotoxicity against human Hep 3B cells by MTT microassay; assay type: functional, cell-based, Hep 3B2; conditions: Hep3B
Procedure, shortened: (§2)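 MTT microassay in cultured human tumour cells from ATCC. Compounds were dissolved in DMSO and diluted in culture medium to 0.1% DMSO. Controls received medium with 0.1% DMSO, and 5-fluorouracil was the positive control. IC50 is given as mean ± SD, n = 3.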

Neutrophil [3] = test: Inhibition of 5 ug/ml CB-stimulated Lysozyme release from rat neutrophils; assay type: functional, cell-based; conditions: for IC50: Rattus norvegicus, Neutrophil
Procedure, shortened: (§3)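 Rat neutrophils were stimulated with fMLP plus cytochalasin B, and β-glucuronidase and lysozyme release were measured. Trifluoperazine was the positive control. IC50 is mean ± SD, n = 3; where IC50 exceeds 30, % inhibition at 30 is shown.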

Neutrophil [4] = test: Inhibition of 1 uM fMLP-stimulated beta-Glucuronidase release from rat neutrophils; assay type: functional, cell-based; conditions: for IC50: Rattus norvegicus, Neutrophil; procedure, shortened: as §3
[5] = Inhibition of beta-glucuronidase release from rat mast cells; assay type: functional; design: Inhibition: concentration or dose not given beside the values; conditions: for IC50: Rattus norvegicus
RAW [6] = test: Inhibition of 1 ug/ml LPS-stimulated TNFalpha accumulation in RAW 264 cells after 24 hrs; assay type: functional, cell-based, Mus musculus; conditions: for IC50: Mus musculus, RAW, 24 h
Procedure, shortened: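 RAW 264.7 cells were activated with LPS, and TNF-α formation in the culture medium was measured. Genistein was the positive control. Results are mean ± SD, n = 3.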

A549 = test: Cytotoxicity against human A549 cells by MTT microassay; assay type: functional, cell-based; procedure, shortened: as §2
MCF7 [7] = test: Cytotoxicity against human MCF7 cells by MTT microassay; assay type: functional, cell-based; procedure, shortened: as §2
Neutrophil [8] = test: Inhibition of 0.3 uM fMLP-stimulated superoxide anion generation in rat neutrophils; assay type: functional, cell-based; conditions: for IC50: Rattus norvegicus, Neutrophil; procedure, shortened: as §1
RAW [9] = test: Inhibition of 1ug/ml LPS-stimulated nitirc oxide accumulation in RAW 264 cells after 24 hrs; assay type: functional, cell-based, Mus musculus; conditions: for IC50: Mus musculus, RAW, 24 h
Procedure, shortened: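 RAW 264.7 cells were activated with LPS for 24 h. NO was measured as nitrite accumulated in the medium, by Griess reaction. 1400W was the positive control. Results are mean ± SD, n = 3.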

[10] = Inhibition of histamine release from rat mast cells; assay type: functional; design: Inhibition: concentration or dose not given beside the values; conditions: for IC50: Rattus norvegicus
HT-29 = test: Cytotoxicity against human HT29 cells by MTT microassay; assay type: functional, cell-based; procedure, shortened: as §2
MCF7 [11] = test: Induction of apoptosis in MCF7 cells assessed as subG1-phase accumulation at 52 uM after 24 hrs; assay type: functional, Homo sapiens
Procedure, shortened: (§4)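 MCF-7 cells were exposed to compound and washed with PBS at each time point. They were fixed in 4% paraformaldehyde/PBS (pH 7.4) for 30 min at room temperature, then permeabilized in 0.1% Triton X-100/0.1% sodium citrate for 2 min at 4 °C. PI staining followed for 30 min at 37 °C. FACScan flow cytometry counted ≥5000 cells. Apoptosis is the sub-G1 DNA fraction; controls received medium; three independent experiments.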

MCF7 [12] = test: Induction of apoptosis in MCF7 cells assessed as subG1-phase accumulation at 8.7 uM after 48 hrs; assay type: functional, Homo sapiens; procedure, shortened: as §4
MCF7 [13] = test: Induction of apoptosis in MCF7 cells assessed as subG1-phase accumulation at 52 uM after 72 hrs; assay type: functional, Homo sapiens; procedure, shortened: as §4
MCF7 [14] = test: Induction of apoptosis in MCF7 cells assessed as subG1-phase accumulation at 8.7 uM after 24 hrs; assay type: functional, Homo sapiens; procedure, shortened: as §4
MCF7 [15] = test: Induction of apoptosis in MCF7 cells assessed as subG1-phase accumulation at 8.7 uM after 72 hrs; assay type: functional, Homo sapiens; procedure, shortened: as §4
MCF7 [16] = test: Induction of apoptosis in MCF7 cells assessed as subG1-phase accumulation at 34.7 uM after 48 hrs; assay type: functional, Homo sapiens; procedure, shortened: as §4
MCF7 [17] = test: Induction of apoptosis in MCF7 cells assessed as subG1-phase accumulation at 34.7 uM after 24 hrs; assay type: functional, Homo sapiens; procedure, shortened: as §4
MCF7 [18] = test: Induction of apoptosis in MCF7 cells assessed as subG1-phase accumulation at 52 uM after 48 hrs; assay type: functional, Homo sapiens; procedure, shortened: as §4
MCF7 [19] = test: Induction of apoptosis in MCF7 cells assessed as subG1-phase accumulation at 34.7 uM after 72 hrs; assay type: functional, Homo sapiens; procedure, shortened: as §4

SMILES | Inhibition (Neutrophil [1]) [%] | IC50 (Neutrophil [1]) [µM] | IC50 [2] [µM] | IC50 (Neutrophil [3]) [µM] | IC50 (Neutrophil [4]) [µM] | IC50 [5] [µM] | IC50 (RAW [6]) [µM] | IC50 (A549) [µM] | IC50 (MCF7 [7]) [µM] | IC50 (Neutrophil [8]) [µM] | IC50 (RAW [9]) [µM] | IC50 ([10]; read-out: IC50) [µM] | IC50 (HT-29) [µM] | further results
COc1ccc(OC)c(C(=O)/C=C/c2cccs2)c1 | 7.9 | > 30 | 8.4 | 14.6 | > 30 | > 30 | > 30 | 11 | 3.8 | > 30 | > 10 | > 30 | 13.3 | Inhibition (Neutrophil [4]): 38.5%; Inhibition [5]: -4.6%; Inhibition (RAW [6]): 5.9%; Inhibition (Neutrophil [8]): 47.2%; Inhibition (RAW [9]): 49.8%; Inhibition [10]: 0.8%
COc1ccc(OC)c(C(=O)/C=C/c2ccsc2)c1 |  |  | 5.7 |  |  |  |  | 3.8 | 3.7 |  |  |  | 5.3 | 
COc1ccc(OC)c(C(=O)/C=C/c2ccco2)c1 | 49.1 | > 30 | 19 | 8.3 | 6.2 | 18.4 | 4.6 | 27.9 | 10.5 | 3 | 5.7 | > 30 | 24.8 | 
COc1ccc(OC)c(C(=O)/C=C/c2ccoc2)c1 |  |  | 12 |  |  |  |  | 22.1 | 18.2 |  |  |  | 21.3 | 
COc1ccc(OC)c(C(=O)/C=C/c2ccc(C)o2)c1 | 39 | > 30 | 26.5 | 17.8 | 22.2 | > 30 | > 10 | 51.5 | 10.3 | > 30 | > 10 |  | 43 | Inhibition [5]: 12.7%; Inhibition (RAW [6]): -10.5%; Inhibition (Neutrophil [8]): 48.1%; Inhibition (RAW [9]): 29.5%; Inhibition [10]: 17.5%; IC50 [10]: > 30 µM
COc1ccc(OC)c(C(=O)/C=C/c2ccc(C)s2)c1 | -11.9 | > 30 | 3.4 | > 30 | > 30 | > 30 | > 30 | 4.5 | 2.6 | > 30 | 6.7 | > 30 | 1.8 | Inhibition (Neutrophil [3]): 37.4%; Activity (MCF7 [11]): 5.09%; Inhibition (Neutrophil [4]): 45.6%; Activity (MCF7 [12]): 16.39%; Inhibition [5]: -2.7%; Inhibition (RAW [6]): 46%; Activity (MCF7 [13]): 63.79%; Activity (MCF7 [14]): 7.52%; Activity (MCF7 [15]): 41.61%; Inhibition (Neutrophil [8]): 49.1%; Activity (MCF7 [16]): 18.68%; Activity (MCF7 [17]): 4.05%; Inhibition [10]: 43.5%; Activity (MCF7 [18]): 21.23%; Activity (MCF7 [19]): 62.4%
COc1ccc(OC)c(C(=O)/C=C/c2sccc2C)c1 |  |  | 16.7 |  |  |  |  | 22.2 | 7.6 |  |  |  | 19.4 | 
COc1ccc(OC)c(C(=O)/C=C/c2ccc(OC/C=C/c3ccccc3)cc2)c1 | 4.1 | > 10 | 17.3 | > 30 | > 30 | > 30 | > 30 | 39.8 | 19 | > 10 | > 30 | > 30 | 26.3 | Inhibition (Neutrophil [3]): 33.1%; Inhibition (Neutrophil [4]): 18.8%; Inhibition [5]: -11.2%; Inhibition (RAW [6]): 15%; Inhibition (Neutrophil [8]): -71.9%; Inhibition (RAW [9]): 27.9%; Inhibition [10]: 0.3%
COc1ccc(OC)c(C(=O)/C=C/c2ccc(OC(=O)/C=C/c3ccc(C)cc3)cc2)c1 |  |  | 29 |  |  |  |  | 29.7 | 12.6 |  |  |  | 16.4 | 
COc1ccc(/C=C/C(=O)Oc2ccc(/C=C/C(=O)c3cc(OC)ccc3OC)cc2)cc1 |  |  | 42.6 |  |  |  |  | 60.4 | 4.1 |  |  |  | 23 | 
COc1ccc(OC)c(C(=O)/C=C/c2ccc(Br)o2)c1 | -2.2 | > 30 | 11 | > 30 | > 30 | > 30 | > 30 | 14.9 | 11 | 19.7 | 12.8 | > 30 | 15.2 | Inhibition (Neutrophil [3]): 33.4%; Inhibition (Neutrophil [4]): 36.9%; Inhibition [5]: -13.3%; Inhibition (RAW [6]): 35.6%; Inhibition [10]: 6.3%
COc1ccc(OC)c(C(=O)/C=C/c2ccc(OC(=O)/C=C/c3cc(OC)c(OC)c(OC)c3)cc2)c1 |  |  | 23.2 |  |  |  |  | 36.7 | 6.4 |  |  |  | 23.8 | 
CC(=N)NCc1cccc(CN)c1 [1400W] |  |  |  |  |  |  |  |  |  |  | 5.2 |  |  | 
CC(=O)O[C@H](CC=C(C)C)C1=CC(=O)c2c(O)ccc(O)c2C1=O [ACETYLSHIKONIN] |  |  |  |  |  | 2.2 |  |  |  |  |  | 2 |  | 
c1ccc2c(c1)[I+]c1ccccc1-2 [DIPHENYLENEIODONIUM CHLORIDE] |  | 3.3 |  |  |  |  |  |  |  | 5.8 |  |  |  | 
O=c1[nH]cc(F)c(=O)[nH]1 [FLUOROURACIL] |  |  | 0.6 |  |  |  |  | 3.1 | 1.5 |  |  |  | 0.6 | 
O=c1c(-c2ccc(O)cc2)coc2cc(O)cc(O)c12 [GENISTEIN] |  |  |  |  |  |  | 18.1 |  |  |  |  |  |  | 
CN1CCN(CCCN2c3ccccc3Sc3ccc(C(F)(F)F)cc32)CC1 [TRIFLUOPERAZINE] |  |  |  | 12.7 | 13.2 |  |  |  |  |  |  |  |  | 
